According to ChEMBL document CHEMBL3351414, “Novel 9'-substituted-noscapines: synthesis with Suzuki cross-coupling, structure elucidation and biological evaluation” (Eur J Med Chem, 2014):
Calls of active or inactive are those of the source. The rule behind the calls is not given here.

Columns and labels:
[1] = tested on: PBL; experiment: Cytotoxicity against PHA-stimulated human PBLs assessed as reduction in cell growth; format: cell-based
Method in brief: (§1)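 Peripheral blood lymphocytes from healthy donors, tested either resting (no PHA) or PHA-stimulated. Value is the concentration reducing cell growth by 50%, mean ± SEM of three separate experiments.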

[2] = target: T1, Tubulin (Bos taurus, UniProt Q6B856+Q862L2+Q862F3); experiment: Inhibition of bovine brain tubulin assessed as extent of assembly preincubated for 15 mins by turbidimetry
Method in brief: (§2)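 Bovine brain tubulin at 10 µM (1.0 mg/mL) in 0.8 M monosodium glutamate pH 6.6 with 4% DMSO and varying compound was preincubated 15 min at 30 °C, then chilled. GTP was added to 0.4 mM final and the temperature jumped from 0 to 30 °C. Turbidity was followed at 350 nm, scoring either maximum rate or extent of assembly at 20 min.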

[3] = target: T1, Tubulin; experiment: Inhibition of bovine brain tubulin assessed as rate of assembly preincubated for 15 mins by turbidimetry; method in brief: as §2
[4] = tested on: HeLa; experiment: Disruption of microtubule network in human HeLa cells assessed as induction of spherical morphology at 25 uM after 24 hrs by immunofluorescence microscopy; format: cell-based
Method in brief: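 HeLa cells exposed 24 h at 25 µM, fixed in cold 4% formaldehyde for 15 min, and stained with anti-β-tubulin plus Alexa-conjugated secondary antibody, with DAPI counterstain. Cells were imaged by confocal microscopy.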

[5] = tested on: HeLa; experiment: Effect on PCM1 protein in human HeLa cells assessed as accumulation of pericentriolar material at 25 uM after 24 hrs by immunofluorescence microscopy; format: functional, cell-based
Method in brief: (§3)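 After 24 h at 25 µM, HeLa cells were stained with anti-PCM1 and Alexa-conjugated secondary antibody, with phalloidin-tetramethylrhodamine B for actin and DAPI for nuclei. Cells were imaged by confocal microscopy at 60×.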

[6] = tested on: HeLa; experiment: Effect on cell morphology in human HeLa cells at 25 uM after 24 hrs using phalloidin staining by confocal microscopy; format: functional, cell-based; method in brief: as §3
[7] = tested on: HeLa; experiment: Effect on cell morphology in human HeLa cells assessed as disorganization of actin filament at 25 uM after 24 hrs by confocal microscopy relative to control; format: functional, cell-based; method in brief: as §3
[8] = tested on: HeLa; experiment: Cell cycle arrest in human HeLa cells assessed as accumulation at G2/M phase after 24 hrs by flow cytometry; format: functional, cell-based
Method in brief: (§4)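 5×10^5 HeLa or Jurkat cells exposed to graded compound concentrations for 24 h. Cells were fixed in ice-cold 70% ethanol, lysed with RNase A/0.1% Triton X-100 buffer and stained with propidium iodide. DNA content was read by flow cytometry. Phase percentages are mean ± SEM of three independent experiments.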

[9] = tested on: Jurkat; experiment: Cell cycle arrest in human Jurkat cells assessed as accumulation at G2/M phase after 24 hrs by flow cytometry; format: functional, cell-based; method in brief: as §4
[10] = tested on: HeLa; experiment: Cell cycle arrest in human HeLa cells assessed as accumulation at G2/M phase at 10 to 25 uM after 24 hrs by flow cytometry; format: functional, cell-based; method in brief: as §4
[11] = tested on: HeLa; experiment: Cell cycle arrest in human HeLa cells assessed as accumulation at G2/M phase at 25 uM after 24 hrs by flow cytometry; format: functional; method in brief: as §4
[12] = tested on: Jurkat; experiment: Cell cycle arrest in human Jurkat cells assessed as accumulation at G2/M phase at 10 to 25 uM after 24 hrs by flow cytometry; format: functional, cell-based; method in brief: as §4
[13] = tested on: CA46; experiment: Antiproliferative activity against human CA46 cells assessed as reduction in cell viability after 72 hrs by MTT assay; format: functional, cell-based; details: CA46, 72 h
[14] = tested on: CA46; experiment: Cell cycle arrest in human CA46 cells assessed as accumulation at G2/M phase at 5 times IC50 by flow cytometry; format: functional
[15] = tested on: CA46; experiment: Cell cycle arrest in human CA46 cells assessed as reduction in mitotic index by Giemsa staining method relative to control; format: functional; design: scale not given: the % may be the effect or the level left
Method in brief: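 CA46 Burkitt lymphoma cells grown in RPMI 1640 with 17% FBS and 2 mM L-glutamine at 37 °C, 5% CO2, treated 16 h. Cells were swollen 10 min in half-strength PBS, fixed in 0.5% acetic acid–1.5% ethanol, then spread from 25% acetic acid/75% ethanol. Slides were Giemsa-stained. Mitotic cells were those with condensed chromosomes and no nuclear membrane, with ≥200 cells counted per condition.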

[16] = tested on: HeLa; experiment: Antiproliferative activity against human HeLa cells assessed as reduction in cell viability after 72 hrs by MTT assay; format: functional, cell-based
Method in brief: (§5)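 Cells kept in RPMI-1640 (Jurkat, SEM, RS4;11) or DMEM (A549, HeLa, IGROV-1, HT-29) with 10% FBS plus penicillin/streptomycin. 8×10^3 cells per well were left 18 h at 37 °C in 5% CO2. Medium was then replaced with fresh medium holding graded compound concentrations from 10 mM DMSO stocks. Cells were incubated 72 h and viability read by MTT. IC50 is the mean ± SEM from dose–response curves of at least three independent experiments.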

[17] = Antiproliferative activity against human SEM cells assessed as reduction in cell viability after 72 hrs by MTT assay; format: functional, cell-based; method in brief: as §5
[18] = Antiproliferative activity against human RS4:11 cells assessed as reduction in cell viability after 72 hrs by MTT assay; format: functional, cell-based; details: RS4-11, 72 h; method in brief: as §5
[19] = tested on: CCRF-CEM; experiment: Antiproliferative activity against human CEM cells assessed as reduction in cell viability after 72 hrs by MTT assay; format: functional, cell-based
[20] = tested on: LoVo; experiment: Antiproliferative activity against human LoVo cells assessed as reduction in cell viability after 72 hrs by MTT assay; format: functional, cell-based
[21] = tested on: HT-29; experiment: Antiproliferative activity against human HT-29 cells assessed as reduction in cell viability after 72 hrs by MTT assay; format: functional, cell-based; details: HT-29, 72 h; method in brief: as §5
[22] = tested on: A549; experiment: Antiproliferative activity against human A549 cells assessed as reduction in cell viability after 72 hrs by MTT assay; format: functional, cell-based; details: A549, 72 h; method in brief: as §5
[23] = tested on: IGROV-1; experiment: Antiproliferative activity against human IGROV1 cells assessed as reduction in cell viability after 72 hrs by MTT assay; format: functional, cell-based; details: IGROV-1, 72 h; method in brief: as §5
[24] = tested on: PBL; experiment: Cytotoxicity against resting human PBLs assessed as reduction in cell growth; format: cell-based; method in brief: as §1
[25] = target: Tubulin (Bos taurus) (UniProt Q6B856+Q862L2+Q862F3); experiment: Displacement of [3H]colchicine from bovine brain tubulin at 500 uM after 10 mins by liquid scintillation counting
[26] = tested on: Jurkat; experiment: Antiproliferative activity against human Jurkat cells assessed as reduction in cell viability after 72 hrs by MTT assay; format: functional, cell-based; method in brief: as §5

IC50 [2] | IC50 [3] | IC50 [16] | IC50 [19] | IC50 [20] | IC50 [21] | IC50 [22] | inhibition [25] | Structure (SMILES) | IC50 [1] | Activity [14] | Activity [15] | IC50 [17] | IC50 [18] | IC50 [23] | IC50 [24] | further results
> 400 µM | 170 µM | 8.9 µM | 22.3 µM | 29.4 µM | 36.1 µM | > 100 µM | 38% | COc1cccc(-c2c3c(c(OC)c4c2OCO4)[C@H]([C@H]2OC(=O)c4c2ccc(OC)c4OC)N(C)CC3)c1 | > 200 µM | >80% | 28% | 13 µM | 7.1 µM | 57.2 µM | > 200 µM | Activity [4]: 70%; Activity [5]: Active; Activity [6]: Active; Activity [7]: Active; Activity [8]: Dose-dependent effect; Activity [9]: Dose-dependent effect; Activity [10]: Active; Activity [11]: >80%; Activity [12]: Active; IC50 [13]: 20 µM
 |  | 27.4 µM | 23.3 µM | 60.3 µM | 58.5 µM | 48.1 µM |  | COc1ccc2c(c1OC)C(=O)O[C@@H]2[C@H]1c2c(c(-c3ccc4ccccc4c3)c3c(c2OC)OCO3)CCN1C | > 200 µM |  |  | 8.4 µM | 30.8 µM | 67 µM | > 200 µM | IC50 [26]: 20 µM
 |  |  |  |  |  |  |  | COc1ccc(/C=C\c2cc(OC)c(OC)c(OC)c2)cc1O [COMBRETASTATIN A4] |  | >80% | 46% |  |  |  |  | 
> 400 µM | 170 µM |  |  |  |  |  | 44% | COc1ccc2c(c1OC)C(=O)O[C@@H]2[C@H]1c2c(cc3c(c2OC)OCO3)CCN1C [NOSCAPINE] |  |  |  |  |  |  |  | 
